Laboratory results from ChEMBL document CHEMBL2434871, “Discovery of a potent dual EGFR/HER-2 inhibitor L-2 (selatinib) for the treatment of cancer” (Eur J Med Chem, 2013).
Values belong to the molecule of their own block, whether it stands above or below them.

Legend:
[1] = molecular target: Receptor tyrosine-protein kinase erbB-2 (Homo sapiens, UniProt P04626); experiment: Inhibition of HER-2 (unknown origin) using poly-(Glu4-Tyr) as substrate after 1 hr by ELISA-based spectrophotometry
Procedure, shortened: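 ELISA on plates pre-coated with poly(Glu,Tyr 4:1) substrate. Serially diluted compounds plus ATP were added in 50 mM HEPES pH 7.4 containing 20 mM MgCl₂, 0.2 mM MnCl₂, 0.1 mM Na₃VO₄ and 1 mM DTT. Phosphotyrosine was detected with anti-phosphotyrosine antibody PY99 (1:500), then HRP anti-mouse IgG, then o-phenylenediamine/H₂O₂ at pH 5.5.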

[2] = molecular target: Epidermal growth factor receptor (Homo sapiens, UniProt P00533); experiment: Inhibition of EGFR (unknown origin) using poly-(Glu4-Tyr) as substrate after 1 hr by ELISA-based spectrophotometry
Mus musculus [3] = experiment: Toxicity in BALB/c athymic mouse xenografted with human SKOV3 cells assessed as scruffy skin at 200 mg/kg, po qd; type: organism-based, SK-OV-3; parameters: dose 200 mg/kg, route oral; details: in vivo
Mus musculus [4] = experiment: Toxicity in BALB/c athymic mouse xenografted with human NCI-N87 cells assessed as scruffy skin at 200 mg/kg, po qd; type: organism-based; parameters: dose 200 mg/kg, route oral; details: in vivo
Mus musculus [5] = experiment: Toxicity in BALB/c athymic mouse xenografted with human SKOV3 cells assessed as death at 200 mg/kg, po qd after 4 days; type: organism-based, SK-OV-3; parameters: dose 200 mg/kg, route oral; details: in vivo, 96 h
Procedure, shortened: (§1)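 Female BALB/c athymic mice, 4-6 weeks old and pathogen-free, were housed under sterile conditions. NCI-N87 or SK-OV-3 cells (2 × 10⁶) were implanted s.c. in the right flank. At tumor volumes of 100-300 mm³, mice were randomized to vehicle control (n = 10) or treatment (n = 6). Treatment was the tosylate salt at 200 mg/kg by oral gavage once daily. Mice were monitored for clinical signs, body weight and death.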

Mus musculus [6] = experiment: Toxicity in BALB/c athymic mouse xenografted with human SKOV3 cells assessed as diarrhea at 200 mg/kg, po qd; type: organism-based, SK-OV-3; parameters: dose 200 mg/kg, route oral; details: in vivo
Mus musculus [7] = experiment: Toxicity in BALB/c athymic mouse xenografted with human NCI-N87 cells assessed as death at 200 mg/kg, po qd after 4 days; type: organism-based; parameters: dose 200 mg/kg, route oral; details: in vivo, 96 h; procedure, shortened: as §1
Mus musculus [8] = experiment: Toxicity in BALB/c athymic mouse xenografted with human SKOV3 cells assessed as hematuria at 200 mg/kg, po qd after 4 days; type: organism-based, SK-OV-3; parameters: dose 200 mg/kg, route oral; details: in vivo, 96 h
Mus musculus [9] = experiment: Toxicity in BALB/c athymic mouse xenografted with human NCI-N87 cells assessed as hematuria at 200 mg/kg, po qd after 4 days; type: organism-based; parameters: dose 200 mg/kg, route oral; details: in vivo, 96 h
Mus musculus [10] = experiment: Toxicity in BALB/c athymic mouse xenografted with human NCI-N87 cells assessed as weight loss at 200 mg/kg, po qd after 4 days; type: organism-based; parameters: dose 200 mg/kg, route oral; details: in vivo, 96 h
Mus musculus [11] = experiment: Toxicity in BALB/c athymic mouse xenografted with human NCI-N87 cells assessed as diarrhea at 200 mg/kg, po qd; type: organism-based; parameters: dose 200 mg/kg, route oral; details: in vivo
BT-474 = experiment: Cytotoxicity against human BT474 cells after 72 hrs by SRB assay; type: functional, cell-based; details: BT-474, 72 h
Mus musculus [12] = experiment: Toxicity in BALB/c athymic mouse xenografted with human SKOV3 cells assessed as weight loss at 200 mg/kg, po qd after 4 days; type: organism-based, SK-OV-3; parameters: dose 200 mg/kg, route oral; details: in vivo, 96 h
NCI-N87 [13] = experiment: Cytotoxicity against human NCI-N87 cells after 72 hrs by SRB assay; type: functional, cell-based; details: NCI-N87, 72 h
Mus musculus [14] = experiment: Toxicity in BALB/c athymic mouse xenografted with human SKOV3 cells assessed as lethargic condition at 200 mg/kg, po qd; type: organism-based, SK-OV-3; parameters: dose 200 mg/kg, route oral; details: in vivo
Mus musculus [15] = experiment: Toxicity in BALB/c athymic mouse xenografted with human NCI-N87 cells assessed as lethargic condition at 200 mg/kg, po qd; type: organism-based; parameters: dose 200 mg/kg, route oral; details: in vivo
[16] = Cmax in Wistar rat at 100 mg/kg, po; type: ADME, organism-based; parameters: dose 100 mg/kg, route oral; details: in vivo
Procedure, shortened: (§2)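 Male Wistar rats (220 ± 10 g), n = 4 per group, given the tosylate salt orally by gavage at 100 mg/kg, suspended in 0.5% sodium carboxymethylcellulose. Blood was sampled at 0.25 to 24 h. Parent compound and the lapatinib metabolite were extracted by C18 solid-phase extraction and analysed by LC/MSn.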

[17] = AUC (0 to t) in Wistar rat at 100 mg/kg, po; type: ADME, organism-based; parameters: dose 100 mg/kg, route oral; details: plasma; procedure, shortened: as §2
[18] = Elimination half life in Wistar rat at 100 mg/kg, po; type: ADME, organism-based; parameters: dose 100 mg/kg, route oral; details: in vivo, read-out: beta t1/2 (converted); procedure, shortened: as §2
[19] = Aqueous solubility of the compound at 25 degC by shake-flask method; type: physicochemical; details: unbuffered water
NCI-N87 [20] = experiment: Antitumor activity against human NCI-N87 cells xenografted in BALB/c athymic mouse assessed as tumor regression at 200 mg/kg, po qd after 28 days relative to vehicle-treated control; type: functional; details: NCI-N87, 672 h, read-out: TGI
Procedure, shortened: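 Female BALB/c athymic mice, 4–6 weeks old, received 2 × 10⁶ NCI-N87 or SK-OV-3 cells s.c. in the right flank. At a tumor volume of 100–300 mm³ they were randomized (control n = 10, treated n = 6). Tosylate salt was given at 200 mg/kg qd by oral gavage, and controls received vehicle. Tumor volume was taken as length × width²/2 by caliper. Inhibition = (1 − T/C) × 100% on mean relative tumor volume (RTV). Two-tailed t test.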

SK-OV-3 = experiment: Antitumor activity against human SKOV3 cells xenografted in BALB/c athymic mouse assessed as tumor regression at 200 mg/kg, po qd after 21 days relative to vehicle-treated control; details: SK-OV-3, po, 504 h, read-out: TGI
[21] = Tmax in Wistar rat at 100 mg/kg, po; type: ADME, organism-based; parameters: dose 100 mg/kg, route oral; details: in vivo; procedure, shortened: as §2
[22] = Mean residence time in Wistar rat at 100 mg/kg, po; type: ADME, organism-based; parameters: dose 100 mg/kg, route oral; details: in vivo; procedure, shortened: as §2
[23] = AUC (0 to infinity) in Wistar rat at 100 mg/kg, po; type: ADME, organism-based; parameters: time infinity, dose 100 mg/kg, route oral; details: plasma; procedure, shortened: as §2

Chain of Epidermal growth factor receptor (P00533 whole entry): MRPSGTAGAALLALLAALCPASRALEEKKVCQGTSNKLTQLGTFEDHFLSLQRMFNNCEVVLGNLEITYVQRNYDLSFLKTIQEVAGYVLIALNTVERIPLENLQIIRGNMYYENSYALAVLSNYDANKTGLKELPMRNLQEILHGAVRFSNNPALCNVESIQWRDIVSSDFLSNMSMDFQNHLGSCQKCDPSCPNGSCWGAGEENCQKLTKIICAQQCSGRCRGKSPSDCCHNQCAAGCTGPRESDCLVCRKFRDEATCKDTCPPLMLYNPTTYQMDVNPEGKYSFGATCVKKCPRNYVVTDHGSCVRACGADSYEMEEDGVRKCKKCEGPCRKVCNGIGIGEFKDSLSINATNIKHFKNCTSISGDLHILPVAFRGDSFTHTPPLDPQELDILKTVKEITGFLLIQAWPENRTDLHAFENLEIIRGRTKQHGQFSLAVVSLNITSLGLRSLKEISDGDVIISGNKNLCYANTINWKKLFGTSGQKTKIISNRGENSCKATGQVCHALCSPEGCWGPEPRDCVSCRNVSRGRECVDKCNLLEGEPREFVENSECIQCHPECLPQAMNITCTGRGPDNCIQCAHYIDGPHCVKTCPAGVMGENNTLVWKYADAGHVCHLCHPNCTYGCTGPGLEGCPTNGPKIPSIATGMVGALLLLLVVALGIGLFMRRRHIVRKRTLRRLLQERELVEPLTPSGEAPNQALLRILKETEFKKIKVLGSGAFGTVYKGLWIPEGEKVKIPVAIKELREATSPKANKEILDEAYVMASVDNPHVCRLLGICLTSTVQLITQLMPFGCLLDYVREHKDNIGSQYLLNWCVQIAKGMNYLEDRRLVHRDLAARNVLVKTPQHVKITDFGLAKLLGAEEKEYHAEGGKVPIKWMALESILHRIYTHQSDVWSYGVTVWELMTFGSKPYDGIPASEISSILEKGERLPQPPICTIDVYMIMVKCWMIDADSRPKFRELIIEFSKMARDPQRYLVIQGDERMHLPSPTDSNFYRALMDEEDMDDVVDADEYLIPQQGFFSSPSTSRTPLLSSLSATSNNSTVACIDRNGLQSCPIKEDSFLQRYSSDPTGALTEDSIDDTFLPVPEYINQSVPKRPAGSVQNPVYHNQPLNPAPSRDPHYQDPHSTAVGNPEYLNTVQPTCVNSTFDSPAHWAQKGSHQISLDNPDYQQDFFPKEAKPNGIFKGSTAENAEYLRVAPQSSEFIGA
Chain of Receptor tyrosine-protein kinase erbB-2 (P04626 whole entry): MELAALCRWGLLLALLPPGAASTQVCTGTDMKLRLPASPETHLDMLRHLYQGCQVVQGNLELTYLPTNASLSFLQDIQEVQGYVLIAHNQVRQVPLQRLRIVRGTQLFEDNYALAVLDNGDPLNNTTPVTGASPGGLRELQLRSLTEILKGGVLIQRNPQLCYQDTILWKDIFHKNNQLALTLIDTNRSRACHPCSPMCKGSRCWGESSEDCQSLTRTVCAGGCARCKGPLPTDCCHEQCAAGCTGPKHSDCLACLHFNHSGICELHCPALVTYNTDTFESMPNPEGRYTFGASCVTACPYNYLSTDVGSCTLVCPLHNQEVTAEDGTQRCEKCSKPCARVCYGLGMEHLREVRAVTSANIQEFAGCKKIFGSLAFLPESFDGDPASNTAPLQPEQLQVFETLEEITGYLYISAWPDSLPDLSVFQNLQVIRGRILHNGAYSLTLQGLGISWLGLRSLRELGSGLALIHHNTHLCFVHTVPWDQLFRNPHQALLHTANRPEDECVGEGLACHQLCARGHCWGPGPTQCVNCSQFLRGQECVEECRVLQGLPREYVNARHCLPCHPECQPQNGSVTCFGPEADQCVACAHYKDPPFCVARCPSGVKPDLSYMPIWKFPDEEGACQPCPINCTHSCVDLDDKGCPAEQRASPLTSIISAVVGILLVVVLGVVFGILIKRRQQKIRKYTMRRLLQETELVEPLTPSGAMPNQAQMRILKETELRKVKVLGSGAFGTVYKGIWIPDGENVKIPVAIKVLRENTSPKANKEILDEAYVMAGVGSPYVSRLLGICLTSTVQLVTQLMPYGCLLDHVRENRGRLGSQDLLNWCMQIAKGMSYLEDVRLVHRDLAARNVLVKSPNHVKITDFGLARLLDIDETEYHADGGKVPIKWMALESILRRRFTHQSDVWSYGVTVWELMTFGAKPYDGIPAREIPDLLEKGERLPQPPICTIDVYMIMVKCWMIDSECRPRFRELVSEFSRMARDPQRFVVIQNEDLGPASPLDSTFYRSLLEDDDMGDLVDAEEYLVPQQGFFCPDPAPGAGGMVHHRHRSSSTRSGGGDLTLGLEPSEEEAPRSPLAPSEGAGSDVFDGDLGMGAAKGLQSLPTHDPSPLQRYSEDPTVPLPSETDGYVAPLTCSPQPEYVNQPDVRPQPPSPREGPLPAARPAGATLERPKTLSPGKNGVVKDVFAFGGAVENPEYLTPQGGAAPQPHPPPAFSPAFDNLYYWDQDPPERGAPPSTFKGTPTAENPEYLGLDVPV

IC50 [1]: 23.7 nM
IC50 [2]: 12.5 nM
Structure (SMILES): CN1CCN(Cc2ccc(-c3ccc4ncnc(Nc5ccc(OCc6cccc(F)c6)c(Cl)c5)c4c3)o2)CC1

Structure (SMILES): Cc1ccc(S(=O)(=O)O)cc1.Fc1cccc(COc2ccc(Nc3ncnc4ccc(-c5ccc(CN6CCNCC6)o5)cc34)cc2Cl)c1
Activity (Mus musculus [3]): Toxic
Activity (Mus musculus [4]): Toxic
Activity (Mus musculus [5]): Toxic
Activity (Mus musculus [6]): Toxic
Activity (Mus musculus [7]): Toxic
Activity (Mus musculus [8]): Toxic
Activity (Mus musculus [9]): Toxic
Activity (Mus musculus [10]): Toxic
Activity (Mus musculus [11]): Toxic
IC50 (BT-474): 41.9 nM
Activity (Mus musculus [12]): Toxic
IC50 [1]: 12.3 nM
IC50 (NCI-N87 [13]): 29.2 nM
Activity (Mus musculus [14]): Toxic
Activity (Mus musculus [15]): Toxic

IC50 [1]: 14.4 nM
IC50 [2]: 28 nM
Structure (SMILES): CCOC(=O)N1CCN(Cc2ccc(-c3ccc4ncnc(Nc5ccc(OCc6cccc(F)c6)c(Cl)c5)c4c3)o2)CC1

IC50 [1]: 19.8 nM
IC50 [2]: 59.9 nM
Structure (SMILES): CS(=O)(=O)N1CCN(Cc2ccc(-c3ccc4ncnc(Nc5ccc(OCc6cccc(F)c6)c(Cl)c5)c4c3)o2)CC1

IC50 [1]: 6.8 nM
IC50 [2]: 11.4 nM
Structure (SMILES): CC(=O)N1CCN(Cc2ccc(-c3ccc4ncnc(Nc5ccc(OCc6cccc(F)c6)c(Cl)c5)c4c3)o2)CC1

IC50 [1]: 53.3 nM
IC50 [2]: 232 nM
Structure (SMILES): CN1CCN(C(=O)c2ccc(-c3ccc4ncnc(Nc5ccc(OCc6cccc(F)c6)c(Cl)c5)c4c3)o2)CC1

Structure (SMILES): CS(=O)(=O)CCNCc1ccc(-c2ccc3ncnc(Nc4ccc(OCc5cccc(F)c5)c(Cl)c4)c3c2)o1.Cc1ccc(S(=O)(=O)O)cc1.Cc1ccc(S(=O)(=O)O)cc1.O [LAPATINIB DITOSYLATE]
Cmax [16]: 3900 ng/mL
AUC(0-t) [17]: 26900 ng·h/mL
half-life [18]: 1.91 h
solubility [19]: 7 µg/mL
IC50 (BT-474): 37.4 nM
inhibition in vivo at 200 mg/kg (NCI-N87 [20]): 89.7%
inhibition in vivo at 200 mg/kg (SK-OV-3): 78.8%
IC50 (NCI-N87 [13]): 46.2 nM
Tmax [21]: 2.5 h
MRT [22]: 5.52 h
AUC(0-inf) [23]: 26900 ng·h/mL
